# According to ChEMBL document CHEMBL3739408, “Antibacterial Prenylated Acylphloroglucinols from Psorothamnus fremontii” (J Nat Prod, 2015):
# How the values were obtained:
# [1] = tested on: Staphylococcus aureus; experiment: Antibacterial activity against methicillin-resistant Staphylococcus aureus ATCC 33591 by plate reader analysis; assay type: functional, organism-based
# In short: (§1)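 Strains from ATCC; modified CLSI broth microdilution. Samples in DMSO were serially diluted in 20% DMSO–saline and plated in duplicate. Inocula were set by adjusting OD630 to give the final target CFU/mL. Methicillin and vancomycin were positive controls, with highest test concentrations of 50 and 20 μg/mL. IC50 is the 50% growth inhibition relative to controls, from curve fitting.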
# [2] = tested on: Staphylococcus aureus; experiment: Antibacterial activity against methicillin-sensitive Staphylococcus aureus ATCC 29213 by plate reader analysis; assay type: functional, organism-based; in short: as §1
# [3] = tested on: Vero; experiment: Cytotoxicity against African green monkey Vero cells assessed as cell viability after 48 hrs by neutral red-based assay; conditions: Chlorocebus sabaeus
# In short: (§2)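 Mammalian cell lines from ATCC: human hepatic carcinoma HepG2, pig kidney epithelial LLC-PK1, and African green monkey kidney Vero. Highest test concentration was 50 μg/mL, and doxorubicin was the positive control at up to 10 μg/mL. IC50 was taken as the concentration giving 50% growth inhibition of the mammalian cells.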
# [4] = tested on: LLC-PK1; experiment: Cytotoxicity against pig LLC-PK1 cells assessed as cell viability after 48 hrs by neutral red-based assay; conditions: Sus scrofa, LLC-PK1, 48 h; in short: as §2
# [5] = tested on: Enterococcus faecium; experiment: Antibacterial activity against vancomycin-resistant Enterococcus faecium ATCC 700221 by plate reader analysis; assay type: functional, organism-based; in short: as §1
# [6] = tested on: Staphylococcus aureus; experiment: Antibacterial activity against methicillin-resistant Staphylococcus aureus ATCC 1696 by plate reader analysis; assay type: functional, organism-based; in short: as §1
# [7] = tested on: Staphylococcus aureus; experiment: Antibacterial activity against methicillin-resistant Staphylococcus aureus ATCC 1717 by plate reader analysis; assay type: functional, organism-based; in short: as §1
# [8] = tested on: Staphylococcus aureus; experiment: Antibacterial activity against methicillin-resistant Staphylococcus aureus ATCC 1708 by plate reader analysis; assay type: functional, organism-based; in short: as §1
# [9] = tested on: Enterococcus faecalis; experiment: Antibacterial activity against low level vancomycin-resistant Enterococcus faecalis ATCC 51299 by plate reader analysis; assay type: functional, organism-based; in short: as §1
# [10] = tested on: Enterococcus faecalis; experiment: Antibacterial activity against vancomycin-sensitive Enterococcus faecalis ATCC 29212 by plate reader analysis; assay type: functional, organism-based; in short: as §1
# [11] = tested on: HepG2; experiment: Cytotoxicity against human HepG2 cells assessed as cell viability after 48 hrs by neutral red-based assay; conditions: HepG2, 48 h; in short: as §2
Compound,IC50 [1] [µg/mL],IC50 [2] [µg/mL],IC50 [3] [µg/mL],IC50 [4] [µg/mL],IC50 [5] [µg/mL],IC50 [6] [µg/mL],IC50 [7] [µg/mL],IC50 [8] [µg/mL],IC50 [9] [µg/mL],IC50 [10] [µg/mL],IC50 [11] [µg/mL]
CCC(C)C(=O)C1=C(O)C(C)=C2OC(C)(C)CC3OC23C1=O (centres undefined),6.2,5.6,–,–,–,–,–,–,–,–,–
CC(C)=CCC1=C2OC(C)(C)CC3OC23C(=O)C(C(=O)C(C)C)=C1O (centres undefined),1.4,2.4,21,30,1.6,8.8,1.6,8.6,2.8,5.3,31
CC1=C2OC(C)(C)CC3OC23C(=O)C(C(=O)C(C)C)=C1O (centres undefined),11.1,10,–,–,–,–,–,–,–,–,–
CN[C@@H](CC(C)C)C(=O)N[C@H]1C(=O)N[C@@H](CC(N)=O)C(=O)N[C@H]2C(=O)N[C@H]3C(=O)N[C@H](C(=O)N[C@@H](C(=O)O)c4cc(O)cc(O)c4-c4cc3ccc4O)[C@H](O)c3ccc(c(Cl)c3)Oc3cc2cc(c3O[C@H]2O[C@@H](CO)[C@H](O)[C@@H](O)[C@@H]2O[C@@H]2C[C@@](C)(N)[C@@H](O)[C@@H](C)O2)Oc2ccc(cc2Cl)[C@H]1O,–,–,–,–,> 20,–,–,–,3.3,1.4,–
COc1cccc(OC)c1C(=O)N[C@@H]1C(=O)N2[C@@H]1SC(C)(C)[C@@H]2C(=O)O [METHICILLIN],> 50,0.5,–,–,–,3,26.9,3.2,–,–,–
COc1cccc2c1C(=O)c1c(O)c3c(c(O)c1C2=O)C[C@@](O)(C(=O)CO)C[C@@H]3O[C@H]1C[C@H](N)[C@H](O)[C@H](C)O1 [DOXORUBICIN],–,–,–,0.5,–,–,–,–,–,–,–
